Legend:
[1] = Antioxidant activity assessed as DPPH radical scavenging activity at 10^-4 M incubated for 30 mins by spectrophotometry; assay type: physicochemical; conditions: 0.5 h, 100 µM
Procedure, shortened: (§1)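 Compound at 10^-3 or 10^-4 M mixed with methanolic DPPH (0.1 mL of 1 mM stock; 3 mL total volume), shaken, kept in the dark 30 min at room temperature. Absorbance read at 517 nm. Scavenging (%) = (A_control − A_sample)/A_control × 100, where the control is DPPH in methanol alone. BHT served as reference antioxidant. Triplicate, mean ± SD of three independent experiments.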

[2] = Antioxidant activity assessed as DPPH radical scavenging activity at 10^-3 M incubated for 30 mins by spectrophotometry; assay type: physicochemical; conditions: 0.5 h, 1000 µM; procedure, shortened: as §1
CCRF-CEM = experiment: Growth inhibition of human CCRF-CEM cells after 48 hrs by sulforhodamine B assay; assay type: functional
Procedure, shortened: (§2)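 NCI-60 five-dose screen: cells incubated 48 h with five concentrations (0.01-100 µM), read by sulforhodamine B protein assay. Log concentration-% growth inhibition curves gave GI50 (50% decrease in net growth), TGI (total growth inhibition) and LC50 (net 50% loss of initial cells). 5-FU positive control.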

HL-60(TB) = experiment: Growth inhibition of human HL-60(TB) cells after 48 hrs by sulforhodamine B assay; assay type: functional; conditions: HL-60, 48 h
Procedure, shortened: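 NCI-60 five-dose screen, HL-60(TB) being one of the leukemia subpanel lines. Cells exposed to five concentrations (0.01-100 µM) for 48 h. GI50 (concentration giving 50% decrease in net cell growth) read from log concentration-% growth inhibition curves; TGI and LC50 also derived. 5-fluorouracil as positive control.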

[3] = Growth inhibition of human MOLT4 cells after 48 hrs by sulforhodamine B assay; assay type: functional; conditions: MOLT-4, 48 h; procedure, shortened: as §2
[4] = Growth inhibition of human RPMI8226 cells after 48 hrs by sulforhodamine B assay; assay type: functional; conditions: RPMI-8226, 48 h; procedure, shortened: as §2
SR = experiment: Growth inhibition of human SR cells after 48 hrs by sulforhodamine B assay; assay type: functional; procedure, shortened: as §2
[5] = Growth inhibition of human EKVX cells after 48 hrs by sulforhodamine B assay; assay type: functional; procedure, shortened: as §2
HOP-62 = experiment: Growth inhibition of human HOP62 cells after 48 hrs by sulforhodamine B assay; assay type: functional; conditions: HOP-62, 48 h; procedure, shortened: as §2
[6] = Growth inhibition of human HOP92 cells after 48 hrs by sulforhodamine B assay; assay type: functional; conditions: HOP-92, 48 h; procedure, shortened: as §2
NCI-H226 = experiment: Growth inhibition of human NCI-H226 cells after 48 hrs by sulforhodamine B assay; assay type: functional; conditions: NCI-H226, 48 h; procedure, shortened: as §2
NCI-H522 = experiment: Growth inhibition of human NCI-H522 cells after 48 hrs by sulforhodamine B assay; assay type: functional; conditions: NCI-H522, 48 h; procedure, shortened: as §2
[7] = Growth inhibition of human HCT116 cells after 48 hrs by sulforhodamine B assay; assay type: functional; conditions: HCT-116, 48 h; procedure, shortened: as §2
SF-268 = experiment: Growth inhibition of human SF268 cells after 48 hrs by sulforhodamine B assay; assay type: functional; conditions: SF-268, 48 h; procedure, shortened: as §2
[8] = Growth inhibition of human SF539 cells after 48 hrs by sulforhodamine B assay; assay type: functional; conditions: SF-539, 48 h; procedure, shortened: as §2
SNB-75 = experiment: Growth inhibition of human SNB75 cells after 48 hrs by sulforhodamine B assay; assay type: functional; conditions: SNB-75, 48 h; procedure, shortened: as §2
[9] = Growth inhibition of human UACC62 cells after 48 hrs by sulforhodamine B assay; assay type: functional; conditions: UACC-62, 48 h; procedure, shortened: as §2
IGROV-1 = experiment: Growth inhibition of human IGROV1 cells after 48 hrs by sulforhodamine B assay; assay type: functional; conditions: IGROV-1, 48 h; procedure, shortened: as §2
[10] = Growth inhibition of human OVCAR4 cells after 48 hrs by sulforhodamine B assay; assay type: functional; conditions: OVCAR-4, 48 h; procedure, shortened: as §2
A498 = experiment: Growth inhibition of human A498 cells after 48 hrs by sulforhodamine B assay; assay type: functional; conditions: A498, 48 h; procedure, shortened: as §2
SN12C = experiment: Growth inhibition of human SN12C cells after 48 hrs by sulforhodamine B assay; assay type: functional; procedure, shortened: as §2
[11] = Growth inhibition of human UO31 cells after 48 hrs by sulforhodamine B assay; assay type: functional; conditions: UO-31, 48 h; procedure, shortened: as §2
DU-145 = experiment: Growth inhibition of human DU145 cells after 48 hrs by sulforhodamine B assay; assay type: functional; conditions: DU-145, 48 h; procedure, shortened: as §2
MCF7 = experiment: Growth inhibition of human MCF7 cells after 48 hrs by sulforhodamine B assay; assay type: functional; conditions: MCF7, 48 h; procedure, shortened: as §2
MDA-MB-231 = experiment: Growth inhibition of human MDA-MB-231 cells after 48 hrs by sulforhodamine B assay; assay type: functional; conditions: MDA-MB-231, 48 h; procedure, shortened: as §2
[12] = Growth inhibition of human BT549 cells after 48 hrs by sulforhodamine B assay; assay type: functional; conditions: BT-549, 48 h; procedure, shortened: as §2

## COc1ccc(-c2cc(-c3cccn3C)c(C#N)c(N)n2)cc1OC
[1]
  inhibition (INH): 19%
[2]
  inhibition (INH): 33%
CCRF-CEM
  GI50: 0.01 µM
  LC50 (concentration causing net 50% loss of initial cells): 9.77 µM
  TGI: 3980 nM
HL-60(TB)
  GI50: 19.5 µM
[3]
  GI50: 46.8 µM
[4]
  GI50: 38.9 µM
SR
  GI50: 56.2 µM
[5]
  GI50: > 100 µM
HOP-62
  GI50: > 100 µM
[6]
  GI50: 5130 nM
NCI-H226
  GI50: > 100 µM
NCI-H522
  GI50: 40.7 µM
[7]
  GI50: 89.1 µM
SF-268
  GI50: 83.2 µM
[8]
  GI50: 83.2 µM
SNB-75
  GI50: 20.9 µM
  TGI: 70.8 µM
[9]
  GI50: 87.1 µM
IGROV-1
  GI50: 95.5 µM
[10]
  GI50: 40.7 µM
A498
  GI50: 83.2 µM
SN12C
  GI50: 67.6 µM
[11]
  GI50: 97.7 µM
DU-145
  GI50: 91.2 µM
MCF7
  GI50: 93.3 µM
MDA-MB-231
  GI50: 38 µM
[12]
  GI50: 64.6 µM

## Cn1cccc1-c1cc(-c2ccccc2)nc(N)c1C#N
[1]
  inhibition (INH): 12%
[2]
  inhibition (INH): 27%
CCRF-CEM
  GI50: 0.08 µM
  LC50 (concentration causing net 50% loss of initial cells): 3.55 µM
  TGI: 380 nM
HL-60(TB)
  GI50: 0.76 µM
[3]
  GI50: > 100 µM
[4]
  GI50: 53.7 µM
SR
  GI50: 35.5 µM
[5]
  GI50: 95.5 µM
HOP-62
  GI50: 81.3 µM
[6]
  GI50: 10 nM
  TGI: 0.05 µM
NCI-H226
  GI50: > 100 µM
NCI-H522
  GI50: 61.6 µM
[7]
  GI50: > 100 µM
SF-268
  GI50: 79.4 µM
[8]
  GI50: 33.9 µM
SNB-75
  GI50: 18.6 µM
  TGI: 77.6 µM
[9]
  GI50: 44.7 µM
IGROV-1
  GI50: > 100 µM
[10]
  GI50: 46.8 µM
A498
  GI50: 91.2 µM
SN12C
  GI50: > 100 µM
[11]
  GI50: > 100 µM
DU-145
  GI50: > 100 µM
MCF7
  GI50: > 100 µM
MDA-MB-231
  GI50: 67.6 µM
[12]
  GI50: 60.2 µM

## Cn1cccc1-c1cc(-c2cccs2)[nH]c(=O)c1C#N
CCRF-CEM
  GI50: > 100 µM
HL-60(TB)
  GI50: > 100 µM
[3]
  GI50: > 100 µM
[4]
  GI50: > 100 µM
SR
  GI50: > 100 µM
[5]
  GI50: 52.5 µM
HOP-62
  GI50: 83.2 µM
[6]
  GI50: 10000 nM
  TGI: 40.7 µM
NCI-H226
  GI50: 69.2 µM
NCI-H522
  GI50: 25.7 µM
[7]
  GI50: > 100 µM
SF-268
  GI50: > 100 µM
[8]
  GI50: > 100 µM
SNB-75
  GI50: 38.1 µM
[9]
  GI50: 72.4 µM
IGROV-1
  GI50: 22.9 µM
[10]
  GI50: > 100 µM
A498
  GI50: 17.8 µM
SN12C
  GI50: > 100 µM
[11]
  GI50: 13.8 µM
  TGI: 27.5 µM
[11]; read-out: LC50 (the source's name)
  CC50: 54.9 µM
DU-145
  GI50: > 100 µM
MCF7
  GI50: > 100 µM
MDA-MB-231
  GI50: > 100 µM
[12]
  GI50: > 100 µM

## Cc1cc(C(C)(C)C)c(O)c(C(C)(C)C)c1 [BUTYLATED HYDROXYTOLUENE]
[1]
  inhibition (INH): 20%
[2]
  inhibition (INH): 36%

## COc1ccc(-c2cc(-c3cccn3C)c(C#N)c(=O)[nH]2)cc1OC
[1]
  inhibition (INH): 17%
[2]
  inhibition (INH): 31%
HL-60(TB)
  GI50: > 100 µM
[3]
  GI50: 22.9 µM
[4]
  GI50: > 100 µM
SR
  GI50: 0.48 µM
[5]
  GI50: 30.9 µM
HOP-62
  GI50: > 100 µM
[6]
  GI50: 50 nM
  TGI: 9.77 µM
NCI-H226
  GI50: > 100 µM
NCI-H522
  GI50: > 100 µM
[7]
  GI50: 91.2 µM
SF-268
  GI50: > 100 µM
[8]
  GI50: > 100 µM
[10]
  GI50: > 100 µM
SN12C
  GI50: > 100 µM
DU-145
  GI50: > 100 µM
MCF7
  GI50: > 100 µM
MDA-MB-231
  GI50: > 100 µM
[12]
  GI50: 34.7 µM

## Cn1cccc1-c1cc(-c2ccccc2)[nH]c(=O)c1C#N
CCRF-CEM
  GI50: > 100 µM
HL-60(TB)
  GI50: > 100 µM
[3]
  GI50: 29.1 µM
  TGI: 57.4 µM
[4]
  GI50: > 100 µM
SR
  GI50: > 100 µM
[5]
  GI50: 31.7 µM
HOP-62
  GI50: > 100 µM
[6]
  GI50: 110 nM
  TGI: 0.13 µM
NCI-H226
  GI50: > 100 µM
NCI-H522
  GI50: > 100 µM
[7]
  GI50: > 100 µM
SF-268
  GI50: > 100 µM
[8]
  GI50: > 100 µM
SNB-75
  GI50: 47.4 µM
[9]
  GI50: 97.7 µM
IGROV-1
  GI50: > 100 µM
[10]
  GI50: > 100 µM
A498
  GI50: 27.5 µM
SN12C
  GI50: > 100 µM
[11]
  GI50: > 100 µM
DU-145
  GI50: > 100 µM
MCF7
  GI50: > 100 µM
MDA-MB-231
  GI50: 83.2 µM
[12]
  GI50: 85.1 µM

## CC1CCCc2c1[nH]c(=O)c(C#N)c2-c1cccn1C (centres undefined)
CCRF-CEM
  GI50: > 100 µM
HL-60(TB)
  GI50: > 100 µM
[3]
  GI50: > 100 µM
[4]
  GI50: > 100 µM
SR
  GI50: > 100 µM
[5]
  GI50: > 100 µM
HOP-62
  GI50: > 100 µM
[6]
  GI50: > 100000 nM
NCI-H226
  GI50: > 100 µM
NCI-H522
  GI50: > 100 µM
[7]
  GI50: > 100 µM
SF-268
  GI50: > 100 µM
[8]
  GI50: > 100 µM
SNB-75
  GI50: 39.8 µM
[9]
  GI50: > 100 µM
IGROV-1
  GI50: > 100 µM
[10]
  GI50: 69.2 µM
A498
  GI50: > 100 µM
SN12C
  GI50: > 100 µM
[11]
  GI50: > 100 µM
DU-145
  GI50: > 100 µM
MCF7
  GI50: > 100 µM
MDA-MB-231
  GI50: > 100 µM
[12]
  GI50: > 100 µM

## Cn1cccc1-c1cc(-c2cccs2)nc(N)c1C#N
CCRF-CEM
  GI50: > 100 µM
HL-60(TB)
  GI50: > 100 µM
[3]
  GI50: > 100 µM
[4]
  GI50: > 100 µM
SR
  GI50: 5.37 µM
  TGI: 67.6 µM
[5]
  GI50: > 100 µM
HOP-62
  GI50: > 100 µM
[6]
  GI50: > 100000 nM
NCI-H226
  GI50: > 100 µM
NCI-H522
  GI50: > 100 µM
[7]
  GI50: > 100 µM
SF-268
  GI50: > 100 µM
[8]
  GI50: > 100 µM
SNB-75
  GI50: 45.7 µM
[9]
  GI50: 87.1 µM
IGROV-1
  GI50: > 100 µM
[10]
  GI50: 85.1 µM
A498
  GI50: > 100 µM
SN12C
  GI50: > 100 µM
[11]
  GI50: > 100 µM
DU-145
  GI50: > 100 µM
MCF7
  GI50: > 100 µM
MDA-MB-231
  GI50: > 100 µM
[12]
  GI50: > 100 µM
